Experimental data reported in ChEMBL document CHEMBL1159127 (Bioorg Med Chem, 2010).
≈ marks a conversion by molar mass, not a printed value.

Columns and labels:
[1] = Aqueous solubility in phosphate buffer at pH 7.4; type: physicochemical
Summary of the method: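 Thermodynamic solubility by the Avdeef–Testa approach. About 1 mg of ground compound went into 1.0 mL of 1/15 M phosphate buffer (pH 7.4) […], shaken 48 h at 25 °C, then filtered (0.22 µm). Filtrate was diluted in DMF and quantified by reversed-phase HPLC-UV (263–288 nm) against a calibration curve.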

[2] = Thermodynamic aqueous solubility in equal volume of ethyl alcohol and 1/15M phosphate buffer at pH 7.4; type: physicochemical; details: 1:1 (v/v) ethyl alcohol / 1/15 M phosphate buffer
Summary of the method: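 About 1 mg solid ground in agate mortar, suspended in 1.0 mL of a 1:1 mix of 1/15 M phosphate buffer (pH 7.4) and EtOH, shaken 48 h at 25 °C. Filtered (0.22 µm), filtrate diluted in DMF, quantified by reversed-phase C18 HPLC with UV at 263–288 nm against a calibration curve, corrected for dilution.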

MCF7 = test: Toxicity in human MCF7 cells assessed as effect on cell viability after 24 hrs; type: cell-based; details: mcf7, 24 h
Summary of the method: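 Same MCF-7 plating and 24 h compound exposure as the EROD assay. Medium was then removed, cells were detached with 0.25% trypsin/EDTA and counted.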

[3] = target: T1, Aryl hydrocarbon receptor (Homo sapiens, UniProt P35869); test: Agonist activity at aryl hydrocarbon receptor in human MCF7 cells after 24 hrs CYP1A1-dependent EROD assay; type: functional, cell-based
T1 sequence (P35869 whole entry): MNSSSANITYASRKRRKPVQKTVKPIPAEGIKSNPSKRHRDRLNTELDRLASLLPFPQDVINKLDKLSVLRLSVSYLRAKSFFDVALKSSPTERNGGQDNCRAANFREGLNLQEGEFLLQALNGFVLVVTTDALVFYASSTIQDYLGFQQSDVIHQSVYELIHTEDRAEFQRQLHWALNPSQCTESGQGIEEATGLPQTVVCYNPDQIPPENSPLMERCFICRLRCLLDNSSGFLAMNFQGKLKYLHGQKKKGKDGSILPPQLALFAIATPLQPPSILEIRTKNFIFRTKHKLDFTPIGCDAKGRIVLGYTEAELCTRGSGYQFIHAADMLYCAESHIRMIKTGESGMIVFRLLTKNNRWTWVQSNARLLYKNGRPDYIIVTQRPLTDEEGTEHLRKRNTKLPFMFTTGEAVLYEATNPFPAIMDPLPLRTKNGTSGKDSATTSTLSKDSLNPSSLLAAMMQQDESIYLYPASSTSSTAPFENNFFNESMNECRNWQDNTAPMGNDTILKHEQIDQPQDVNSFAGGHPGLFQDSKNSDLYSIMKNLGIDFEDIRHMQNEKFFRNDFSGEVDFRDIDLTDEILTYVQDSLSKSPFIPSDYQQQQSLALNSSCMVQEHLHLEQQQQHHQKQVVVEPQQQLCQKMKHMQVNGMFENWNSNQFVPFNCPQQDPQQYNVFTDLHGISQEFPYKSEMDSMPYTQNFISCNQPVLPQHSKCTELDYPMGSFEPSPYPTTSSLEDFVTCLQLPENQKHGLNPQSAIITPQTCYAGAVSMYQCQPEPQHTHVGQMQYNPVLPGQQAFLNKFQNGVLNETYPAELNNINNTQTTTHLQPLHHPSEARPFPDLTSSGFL
Summary of the method: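 MCF-7 cells in high-glucose D-MEM with 10% FBS, plated at 5×10^5 cells/mL, settled 4.5 h at 37 °C, then exposed to compound (3% DMSO in added portion) for 24 h. Washed cells were given ethoxyresorufin, dicoumarol and NADPH in PBS for 150 min at 37 °C. Triplicate; EC50 derived.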

[4] = phosphate buffer, read-out: solubility

Row | SMILES | solubility [1, 4] [µg/mL] | solubility ([1]; buffer) [µg/mL] | solubility thermodynamic [2] [µg/mL] | Activity (MCF7) | EC50 [3] [nM]
1 | O=C(NC[C@H](NS(=O)(=O)c1ccccc1)C(=O)O)c1ccc(N2CCC(NC3=NCCCN3)CC2)cc1 | < 0.1 |  |  |  | 
2 | O=C(NC[C@H](NS(=O)(=O)c1ccccc1)C(=O)O)c1ccc(N2CCC(NC3=NCCCN3)CC2)c(F)c1 |  | 0.6 (≈ 1.1 µM) |  |  | 
3 | O=C(NC[C@H](NS(=O)(=O)c1ccccc1)C(=O)O)c1ccc(N2CCC[C@H](N=C3NCCCN3)C2)cc1 |  | 3.5 (≈ 6.62 µM) |  |  | 
4 | Cc1cccc(C)c1-c1cc(=O)c2c(ccc3ccccc32)o1 |  |  | 1270 (≈ 4230 µM) | Non-toxic | > 10000
5 | O=c1cc(-c2ccccc2F)oc2ccc3ccccc3c12 |  |  | 153 (≈ 527 µM) | Non-toxic | 330
6 | COc1ccccc1-c1cc(=O)c2c(ccc3ccccc32)o1 |  |  | 45.8 (≈ 151 µM) | Non-toxic | 270
7 | O=c1cc(-c2ccccn2)oc2ccc3ccccc3c12 |  |  | 299 (≈ 1090 µM) | Non-toxic | 450
8 | O=c1cc(-c2c(F)cccc2F)oc2ccc3ccccc3c12 |  |  | 248 (≈ 804 µM) | Non-toxic | 200
9 | Cc1ccccc1-c1cc(=O)c2c(ccc3ccccc32)o1 |  |  | 262 (≈ 915 µM) | Non-toxic | > 10000
10 | O=c1cc(-c2ccccc2)oc2ccc3ccccc3c12 [BETA-NAPHTHOFLAVONE] | < 0.15 |  | 84.6 (≈ 311 µM) | Non-toxic | 
